For data set [1] the following is noted: stated without method or reference; cited from earlier work.
The target of a further data set is T1, NTPDase3 (Homo sapiens, UniProt O75355).
T1 sequence (O75355 1-529): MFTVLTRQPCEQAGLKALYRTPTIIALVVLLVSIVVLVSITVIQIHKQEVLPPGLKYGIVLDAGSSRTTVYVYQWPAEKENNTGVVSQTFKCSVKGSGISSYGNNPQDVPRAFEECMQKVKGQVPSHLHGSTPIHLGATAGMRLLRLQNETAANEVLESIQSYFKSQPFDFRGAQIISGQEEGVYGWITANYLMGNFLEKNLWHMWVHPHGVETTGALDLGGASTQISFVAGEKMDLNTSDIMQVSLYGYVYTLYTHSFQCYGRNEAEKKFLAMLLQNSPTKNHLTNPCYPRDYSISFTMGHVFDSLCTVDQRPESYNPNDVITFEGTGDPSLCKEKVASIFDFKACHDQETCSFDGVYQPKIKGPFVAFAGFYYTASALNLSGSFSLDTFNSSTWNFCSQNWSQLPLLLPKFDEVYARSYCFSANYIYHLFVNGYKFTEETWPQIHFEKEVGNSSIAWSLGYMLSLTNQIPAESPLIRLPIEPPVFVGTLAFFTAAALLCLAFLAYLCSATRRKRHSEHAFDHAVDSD
Description: Malachite green assay, NTPDase3 in COS-7 cell membranes. The data set is classed as biochemical. An outline of the steps: (§1)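 Human NTPDase2, -3 or -8 was expressed in COS-7 membranes (ca. 100 ng protein, adjusted for 10–20% substrate conversion). Enzyme was preincubated 5 min at 37°C with test compound (50 µM single point, or 0.1–300 µM for curves). It was then incubated 15 min at 37°C with 100 µM ATP in HEPES/CaCl2/MgCl2, pH 7.4, ≤2% DMSO. Malachite green absorbance at 600 nm was corrected by a denatured-enzyme blank; n=3.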

A further data set has as its target T2, NTPDase8 (Homo sapiens, UniProt Q5MY95).
T2 sequence (Q5MY95 1-495): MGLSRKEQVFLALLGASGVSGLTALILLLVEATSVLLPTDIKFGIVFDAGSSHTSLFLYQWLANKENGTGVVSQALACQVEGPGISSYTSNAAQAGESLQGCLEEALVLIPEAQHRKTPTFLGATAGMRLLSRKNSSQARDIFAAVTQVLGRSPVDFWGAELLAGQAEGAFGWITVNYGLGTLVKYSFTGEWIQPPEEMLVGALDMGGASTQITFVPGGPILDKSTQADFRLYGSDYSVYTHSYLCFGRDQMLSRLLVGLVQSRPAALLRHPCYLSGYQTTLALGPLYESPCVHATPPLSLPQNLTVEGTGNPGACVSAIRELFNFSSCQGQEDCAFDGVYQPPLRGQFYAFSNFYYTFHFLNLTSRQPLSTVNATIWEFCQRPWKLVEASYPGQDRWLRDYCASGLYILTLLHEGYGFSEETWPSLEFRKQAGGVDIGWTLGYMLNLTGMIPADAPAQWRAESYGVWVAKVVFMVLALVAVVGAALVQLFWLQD
Description: Malachite green assay, NTPDase8 in COS-7 cell membranes. The data set is classed as biochemical. The essentials:
as §1

Another data set deals with T3, NPP3 (Homo sapiens, UniProt O14638).
T3 sequence (O14638 31-875 limits assumed): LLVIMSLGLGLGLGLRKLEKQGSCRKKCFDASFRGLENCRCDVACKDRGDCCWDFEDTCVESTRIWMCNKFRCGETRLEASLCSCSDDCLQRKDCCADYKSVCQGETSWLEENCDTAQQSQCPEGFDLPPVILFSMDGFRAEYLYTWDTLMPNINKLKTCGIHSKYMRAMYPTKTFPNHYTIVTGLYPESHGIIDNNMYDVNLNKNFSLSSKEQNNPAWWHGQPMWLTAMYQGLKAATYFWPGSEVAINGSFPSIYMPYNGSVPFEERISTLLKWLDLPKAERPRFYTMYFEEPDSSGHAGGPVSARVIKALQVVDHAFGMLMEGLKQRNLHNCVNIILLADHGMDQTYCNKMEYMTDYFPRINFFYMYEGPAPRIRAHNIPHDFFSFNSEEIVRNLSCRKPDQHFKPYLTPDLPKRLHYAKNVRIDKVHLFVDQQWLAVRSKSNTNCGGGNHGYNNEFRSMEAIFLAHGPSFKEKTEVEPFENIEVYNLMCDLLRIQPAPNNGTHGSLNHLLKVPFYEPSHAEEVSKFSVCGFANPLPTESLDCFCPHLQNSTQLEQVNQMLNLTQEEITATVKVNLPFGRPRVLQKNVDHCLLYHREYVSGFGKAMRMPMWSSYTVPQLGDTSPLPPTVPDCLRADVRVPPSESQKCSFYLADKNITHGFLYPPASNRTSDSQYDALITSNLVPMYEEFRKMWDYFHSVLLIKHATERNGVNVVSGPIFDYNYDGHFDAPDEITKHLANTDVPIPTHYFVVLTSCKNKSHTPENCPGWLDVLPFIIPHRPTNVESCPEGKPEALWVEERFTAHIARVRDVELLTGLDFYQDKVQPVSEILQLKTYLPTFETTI
Nature of the data set: NPP3 assay. The data set is classed as biochemical. The essentials: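 Purified soluble NPP3 (95 ng, Sf9-expressed) was incubated with 50 µM (final) test compound, 2% DMSO and 400 µM p-nitrophenyl thymidine 5'-monophosphate. Reactions were stopped with 1 M NaOH, and p-nitrophenolate was read at 400 nm.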

The conditions of data set [2]: ref 61 62; cited from earlier work.
For data set [3] the following is noted: cited from earlier work.
In another data set the target is T4, NTPDase2 (Homo sapiens, UniProt Q9Y5L3).
T4 sequence (Q9Y5L3 1-495): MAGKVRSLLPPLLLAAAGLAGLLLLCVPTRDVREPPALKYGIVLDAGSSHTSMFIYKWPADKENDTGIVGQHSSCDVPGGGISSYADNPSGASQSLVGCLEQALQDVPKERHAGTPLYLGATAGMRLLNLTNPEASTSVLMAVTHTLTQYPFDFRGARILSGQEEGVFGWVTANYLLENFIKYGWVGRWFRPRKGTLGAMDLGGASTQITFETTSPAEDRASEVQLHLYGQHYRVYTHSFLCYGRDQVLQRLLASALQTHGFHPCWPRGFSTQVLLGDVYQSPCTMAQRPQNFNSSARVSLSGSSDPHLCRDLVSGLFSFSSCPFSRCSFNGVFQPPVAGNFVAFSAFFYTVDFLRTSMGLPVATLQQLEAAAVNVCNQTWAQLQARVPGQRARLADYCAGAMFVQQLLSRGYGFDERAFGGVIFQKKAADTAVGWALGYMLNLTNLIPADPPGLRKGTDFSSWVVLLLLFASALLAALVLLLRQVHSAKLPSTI
Nature of the data set: Malachite green assay, NTPDase2 in COS-7 cell membranes. The class given is biochemical. The essentials:
as §1

Setting [4] is: read-out: % inhibition at 50 µM.

Molecules are shown by their SMILES. A value given as a limit tells only on which side of the number the result lay.

As a reminder, the IC50 is the concentration that inhibits the measured activity by half. As a reminder, the inhibition is the relative decrease from the control value, in per cent.

Take `Cc1cc(Nc2ncc(Cl)c(Nc3ccccc3S(=O)(=O)C(C)C)n2)c(OC(C)C)cc1C1CCNCC1` [ceritinib, Ceritinib]: the “pKb of the piperidine nitrogen” value in data set [1] is given as about 10. Further, the IC50 on NTPDase3 was 22.7 ± 4 µM; against NTPDase8, 20.3 ± 1.5 µM; against NPP3, over 50 µM; against NTPDase2, over 50 µM. The inhibition at 50 µM at NPP3 (setting [4]) is 1%; at NTPDase2 (setting [4]), -8%. The brain permeation result in data set [2] was “some brain permeation”. Besides, the metabolic stability result in data set [3] is recorded as “metabolically highly stable”.

These data come from article PMC9394215 (Journal for Immunotherapy of Cancer, 2022).
